From publication PMC4893637 (Theranostics, 2016)

What was measured:
[1] = tested on: BALB/c nude mouse LNCaP xenograft; assay: MicroPET in LNCaP xenograft mouse; type: in vivo; conditions: 68Ga-labeled, i.v.
Method in brief: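 Purified 68Ga-labelled test conjugates (50 MBq/nmol) were sterile-filtered and 100 µl injected into the tail vein of BALB/c nude mice bearing LNCaP xenografts under 2% sevoflurane. Two tracers were compared in the same mouse. Blocking used 100-fold excess of unlabelled compound, imaged 2 h post-injection.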

[2] = biological target: Recombinant human PSMA (rhPSMA) (Homo sapiens, UniProt Q04609); assay: NAALADase assay; type: biochemical
[3] = biological target: PSMA positive LNCaP cells (Homo sapiens, UniProt Q04609); assay: Internalization assay on LNCaP cells; type: cell-based; conditions: 30 nM radiolabeled compound, 45 min; 177Lu-labeled, except CIM 99mTc-labeled
Method in brief: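 Poly-L-lysine-coated wells were seeded with 10⁵ LNCaP cells in RPMI (10% FCS, 1% L-glutamine) and held overnight at 37 °C. Cells took up 30 nM radiolabelled test compound in Opti-MEM for 45 min at 37 °C or 4 °C, with 2-PMPA block or DMSO, in triplicate. Surface-bound tracer came off in two 5-min 50 mM glycine pH 2.8 washes and internalized tracer in 0.3 M NaOH lysate. All fractions were gamma-counted against a ligand standard.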

PSMA positive LNCaP cells, sequence (Q04609 whole entry): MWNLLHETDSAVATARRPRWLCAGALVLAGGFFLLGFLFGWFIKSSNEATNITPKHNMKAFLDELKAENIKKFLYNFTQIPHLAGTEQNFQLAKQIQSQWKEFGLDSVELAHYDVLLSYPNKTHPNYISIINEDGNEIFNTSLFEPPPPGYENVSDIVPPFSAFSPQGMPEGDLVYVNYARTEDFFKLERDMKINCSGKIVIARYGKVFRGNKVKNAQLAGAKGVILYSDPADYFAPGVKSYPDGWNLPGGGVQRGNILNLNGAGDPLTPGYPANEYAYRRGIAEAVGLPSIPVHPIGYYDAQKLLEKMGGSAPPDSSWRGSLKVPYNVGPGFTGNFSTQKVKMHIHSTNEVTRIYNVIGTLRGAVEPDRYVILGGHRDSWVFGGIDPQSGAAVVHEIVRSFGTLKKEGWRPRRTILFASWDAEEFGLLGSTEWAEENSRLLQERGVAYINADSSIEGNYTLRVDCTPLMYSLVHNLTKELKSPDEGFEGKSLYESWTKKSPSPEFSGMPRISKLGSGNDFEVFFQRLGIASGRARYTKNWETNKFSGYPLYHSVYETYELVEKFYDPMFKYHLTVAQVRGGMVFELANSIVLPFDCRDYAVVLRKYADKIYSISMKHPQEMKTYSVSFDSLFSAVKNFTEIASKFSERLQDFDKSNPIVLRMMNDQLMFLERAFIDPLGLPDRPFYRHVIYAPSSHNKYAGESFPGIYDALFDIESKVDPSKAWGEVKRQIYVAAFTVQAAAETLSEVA
Recombinant human PSMA (rhPSMA), sequence (Q04609 whole entry): as above

O=C(O)CC[C@H](NC(=O)N[C@@H](CCCCNC(=O)[C@H](Cc1ccc2ccccc2c1)NC(=O)[C@H]1CC[C@H](CNC(=O)CN2CCN(CC(=O)O)CCN(CC(=O)O)CCN(CC(=O)O)CC2)CC1)C(=O)O)C(=O)O [DOTA conjugate]
Time after which the amount in the tumor begins to decrease [1]: approximately 15 min | IC50 [2]: 0.8 ± 0.3 nM | Absolute value of compound inside of the cells (amount internalized) [3]: 3.7 ± 4.6%
